# Measurements reported in PubChem BioAssay.
# Activity calls are given as the source filed them.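 How the source made its calls, unless noted: active means viability at or below 30% in both replicate assays; inconclusive means viability at or below 30% in just one of the two assays; inactive means the rest.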
# How the values were obtained:
# [1] = reducers of endogenous Her2 protein level, primary screen, SKBR3 breast tumor cells, AlphaScreen, ATP viability (AID 461;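 active means Her2 level under about 52% in both replicate screens, with viability over 70% of control, limit read from the data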;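 on Her2 level: lower value means less Her2 protein in the cells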;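 on viability: percent of carrier control wells set as 100% viability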); conditions: 18-24 h, measured here: SKBR3 viability, ATP luminescence, at 10 µM
# [2] = target: Receptor tyrosine-protein kinase erbB-2 (Homo sapiens) (UniProt P04626); experiment: as above; conditions: 18-24 h, at 10 µM, stronger effect = lower value
# [3] = SK-BR-3 cell growth inhibitors, pilot screen, 24 h, human (AID 572;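 active means viability at or below 10% of carrier control in both of two separate runs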;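 further: compound exposure lasted between 18 and 24 h rather than exactly 24 h; 100% = carrier-treated control wells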); conditions: SK-BR-3 viability, CellTiter-Glo luminescence, at 10 µM, stronger effect = lower value
# [4] = HUVEC growth inhibition – cell-based, human, primary screen (AID 575); conditions: HUVEC proliferation, CellTiter-Glo luminescence, 72 h; at 10 µM; stronger effect = lower value;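 further: 100% = median of untreated cell wells with 0.1% DMSO on each plate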
# Summary of the method: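 Test system: HUVEC primary cells. Quantity: 1250 endothelial cells in each well. Dosing: single-point 10 µM, DMSO 0.1% final. Incubation: 72 h treatment at 37 °C. Measured by: CTG luminescence. Control set: DMSO cell controls and MePR drug controls. Plate: collagen-coated 384-well format.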
# [5] = growth inhibitors of H69AR lung tumor, primary screen, human, duplicate replicates (AID 580;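 active means viability at or under a set limit in both replicates, limit being median viability minus 3 SD, cut at about 48% in these data, passing the limit was not always enough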;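 further: 100% = mean luminescence of untreated wells and 0% = no signal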); conditions: H69AR lung tumor cells viability, ATP luminescence, 72 h; at 10 µM; stronger effect = lower value
# [6] = reversal of MRP1-mediated doxorubicin resistance, pilot screen, H69AR cells, doxorubicin co-treatment (AID 601;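 active means viability loss from added drug above about 55%, and viability with drug at most 40%, in both replicates, limit read from the data, passing the limit was not always enough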); conditions: CellTiter-Glo, 72 h, at 10 µM; for differential viability (reversal): stronger effect = higher value
# [7] = 384-well plate pilot, post-Golgi transport modulator project, inhibition of yeast transport mutant growth (AID 636; in the data active means inhibition above about 31%); conditions: absorbance 615 nm, about 18 h, stronger effect = higher value
# [8] = growth suppression of yeast trafficking mutant, preliminary HTS, modulators of trafficking downstream of Golgi apparatus project, 1536-format plate, OD 615 nm (AID 637; in the data active means inhibition above about 30%); conditions: yeast transport mutant growth, absorbance 615 nm, 18 h; stronger effect = higher value
# [9] = H69AR cells + 2 uM doxorubicin, measured here: viability with 2 uM doxorubicin, stronger effect = lower value
# [10] = H69AR cells, compound alone cytotoxicity
# Receptor tyrosine-protein kinase erbB-2 (Homo sapiens), sequence (P04626 whole entry, looked up): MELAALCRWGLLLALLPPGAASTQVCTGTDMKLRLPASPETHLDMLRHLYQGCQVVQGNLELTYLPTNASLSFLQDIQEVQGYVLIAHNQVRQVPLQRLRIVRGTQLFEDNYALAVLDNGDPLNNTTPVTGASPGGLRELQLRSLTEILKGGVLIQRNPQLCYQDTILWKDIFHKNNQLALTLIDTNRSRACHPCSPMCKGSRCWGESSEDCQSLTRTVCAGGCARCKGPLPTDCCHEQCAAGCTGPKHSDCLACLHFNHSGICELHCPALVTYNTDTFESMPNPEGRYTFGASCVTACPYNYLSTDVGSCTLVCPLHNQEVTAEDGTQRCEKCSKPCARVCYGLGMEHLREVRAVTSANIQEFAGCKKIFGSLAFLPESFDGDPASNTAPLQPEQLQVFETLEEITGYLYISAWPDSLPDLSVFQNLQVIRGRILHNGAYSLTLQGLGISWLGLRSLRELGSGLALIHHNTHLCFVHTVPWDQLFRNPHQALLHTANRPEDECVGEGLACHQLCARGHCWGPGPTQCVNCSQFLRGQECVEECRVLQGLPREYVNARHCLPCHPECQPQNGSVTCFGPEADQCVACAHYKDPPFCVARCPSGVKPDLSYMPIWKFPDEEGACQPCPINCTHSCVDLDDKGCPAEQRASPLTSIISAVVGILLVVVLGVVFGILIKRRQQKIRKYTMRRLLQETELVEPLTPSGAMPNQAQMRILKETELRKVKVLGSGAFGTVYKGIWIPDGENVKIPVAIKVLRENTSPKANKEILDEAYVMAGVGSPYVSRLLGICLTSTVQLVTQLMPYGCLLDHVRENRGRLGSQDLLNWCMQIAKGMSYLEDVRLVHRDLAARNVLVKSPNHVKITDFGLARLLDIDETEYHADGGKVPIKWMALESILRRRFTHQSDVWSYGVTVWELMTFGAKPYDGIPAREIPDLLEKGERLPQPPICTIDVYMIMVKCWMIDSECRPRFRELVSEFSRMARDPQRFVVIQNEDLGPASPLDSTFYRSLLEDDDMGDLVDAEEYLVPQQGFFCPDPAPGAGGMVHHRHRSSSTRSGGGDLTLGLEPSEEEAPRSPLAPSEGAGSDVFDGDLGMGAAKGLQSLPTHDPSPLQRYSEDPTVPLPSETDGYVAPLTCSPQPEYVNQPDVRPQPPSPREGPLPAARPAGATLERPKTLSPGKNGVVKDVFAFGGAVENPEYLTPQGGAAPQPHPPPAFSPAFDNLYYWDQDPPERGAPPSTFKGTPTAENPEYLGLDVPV
SMILES,viability [1] [%],Her2 level [2],viability [3],viability [4],viability [5],differential viability (reversal) ([6]; H69AR cells + 2 uM doxorubicin),"viability [6, 9] [%]","viability [6, 10] [%]",inhibition [7],inhibition [8]
CC1=C(C(=O)OCCOC(C)C)C(c2cc3c(cc2Br)OCO3)C2=C(CCCC2=O)N1 (stereo not given),102,111% (inactive),102% (inactive),86.2% (inactive),80.8% (inactive),1.89% (inactive),78.9,80.8,-2.8% (inactive),6.07% (inactive)
Cc1ccc(S(=O)(=O)NCCC(=O)OCn2nnc3ccccc3c2=O)cc1,95.5,82.5% (inactive),95.5% (inactive),83.8% (inactive),95.1% (inactive),-13.1% (inactive),108,95.1,-2.37% (inactive),1.27% (inactive)
O=C(O)c1ccc2c(c1)N(Cc1ccccc1F)C(=O)c1ccccc1S2=O (stereo not given),96,83.5% (inactive),96% (inactive),92.8% (inactive),103% (inactive),5.27% (inactive),97.8,103,-3.73% (inactive),4.43% (inactive)
Cc1nc(NCc2ccco2)c2oc3ccccc3c2n1,114,87% (inactive),114% (inactive),100% (inactive),80.6% (inactive),-1.13% (inactive),81.8,80.6,-6.4% (inactive),4.44% (inactive)
COc1cc(=O)[nH]c(SCc2c(F)c(F)c(F)c(F)c2F)n1,95,95.5% (inactive),95% (inactive),94% (inactive),91.5% (inactive),-1.69% (inactive),93.2,91.5,-5.6% (inactive),-10% (inactive)
FC(F)Sc1nnc(-c2cccs2)n1-c1ccccc1,101,92% (inactive),101% (inactive),93.6% (inactive),98% (inactive),10.1% (inactive),87.9,98,-7.33% (inactive),2.74% (inactive)
CCn1c(SCC(=O)c2ccc(F)cc2)nnc1-c1ccoc1C,104,97.5% (inactive),104% (inactive),104% (inactive),106% (inactive),19.3% (inactive),86.9,106,-6.1% (inactive),-0.95% (inactive)
O=C(CS(=O)(=O)Cc1ccccc1)N1CCc2ccccc2C1,94.5,94.5% (inactive),94.5% (inactive),86.4% (inactive),101% (inactive),11.5% (inactive),89.4,101,-5.6% (inactive),-1.61% (inactive)
CCCCN(C)CCCNC(=O)CC1Oc2ccccc2NC1=O (stereo not given),86.5,91.5% (inactive),86.5% (inactive),104% (inactive),93.4% (inactive),-7.03% (inactive),100,93.4,-4.53% (inactive),2.95% (inactive)
CCN(C(=O)c1cn(C)c(=O)c2cc(OC)c(OC)cc12)c1ccccc1C,108,75% (inactive),108% (inactive),106% (inactive),98.2% (inactive),7.24% (inactive),91,98.2,-0.54% (inactive),-1.43% (inactive)
Nc1nc2sc3c(c2c(=O)s1)CCCC3,112,108% (inactive),112% (inactive),60.3% (inactive),74.7% (inactive),-3.39% (inactive),78.1,74.7,-2.24% (inactive),1.31% (inactive)
Cc1nc2ccccc2cc1O,133,104% (inactive),133% (inactive),85.9% (inactive),92% (inactive),-16.9% (inactive),109,92,-6.05% (inactive),13.1% (inactive)
O=C(Cn1nnc(-c2ccccc2)n1)Nc1ccccc1N1CCOCC1,99.5,98% (inactive),99.5% (inactive),110% (inactive),93.3% (inactive),0.8% (inactive),92.5,93.3,-7.2% (inactive),0.66% (inactive)
COC(=O)c1ccc2ncccc2c1,110,131% (inactive),110% (inactive),111% (inactive),107% (inactive),7.81% (inactive),98.8,107,-1.32% (inactive),7.7% (inactive)
CC(NC(=O)COc1ccc(Br)cc1)C(=O)O (stereo not given),108,114% (inactive),108% (inactive),104% (inactive),91.8% (inactive),4.2% (inactive),87.6,91.8,-3.64% (inactive),-2.33% (inactive)
CSc1nc(C)c(C(=O)Nc2ccccc2)c(C)c1C#N,100,76% (inactive),100% (inactive),91.7% (inactive),94.2% (inactive),6.57% (inactive),87.6,94.2,-5.87% (inactive),-3.39% (inactive)

SMILES,viability [1] [%],Her2 level [2],viability [3],viability [4],viability [5],differential viability (reversal) ([6]; H69AR cells + 2 uM doxorubicin),"viability [6, 9] [%]","viability [6, 10] [%]",inhibition [7],inhibition [8]
C(=C\c1ccccc1)/CN1CCN(Cc2ccc3c(c2)OCCO3)CC1,85,91.5% (inactive),85% (inactive),105% (inactive),93% (inactive),4.42% (inactive),88.6,93,-3.77% (inactive),1.15% (inactive)
CCOc1cc(C(=O)NCC2CCCO2)cc(OCC)c1OCC (stereo not given),100,110% (inactive),100% (inactive),119% (inactive),102% (inactive),10% (inactive),92.2,102,-4.86% (inactive),-5.33% (inactive)
O=C(CN1CCN(c2cccc(Cl)c2)CC1)N1CCCC1,105,102% (inactive),105% (inactive),110% (inactive),78.8% (inactive),-2.74% (inactive),81.5,78.8,-6.75% (inactive),-7.46% (inactive)
O=C(CSc1nnc(-c2ccc(Br)o2)n1Cc1ccccc1)c1ccccc1F,81.5,91% (inactive),81.5% (inactive),86.3% (inactive),64.7% (inactive),-11.2% (inactive),75.9,64.7,3.11% (inactive),-2.13% (inactive)
COC(=O)Cc1csc(N)n1,95,82.5% (inactive),95% (inactive),90.1% (inactive),93% (inactive),4.79% (inactive),88.2,93,0.92% (inactive),-3.27% (inactive)
CC(=O)c1cc(F)c(N2CCN(C(=O)Cc3ccccc3)CC2)cc1C,96.5,97% (inactive),96.5% (inactive),107% (inactive),93.5% (inactive),-7.49% (inactive),101,93.5,0% (inactive),-4.35% (inactive)
CCOC(=O)C1CCCN(C(=O)c2cc(=O)c3ccccc3o2)C1 (stereo not given),94.5,87% (inactive),94.5% (inactive),95.2% (inactive),97.3% (inactive),-4.92% (inactive),102,97.3,-2.89% (inactive),-0.95% (inactive)
COC(=O)c1ccccc1NC(=O)C1CCCCC1C(=O)O (stereo not given),103,116% (inactive),103% (inactive),91% (inactive),90.3% (inactive),-1.56% (inactive),91.8,90.3,-2.93% (inactive),-9.52% (inactive)
COc1ccccc1N=Cc1nc(-c2ccccc2)oc1OC(C)=O,99,82.5% (inactive),99% (inactive),79.2% (inactive),63.1% (inactive),-13.8% (inactive),76.8,63.1,-4.61% (inactive),-2.38% (inactive)
CCOC(=O)c1cc(C)sc1N1C(=O)C2C3C=CC(C3)C2C1=O (stereo not given),132,94.5% (inactive),132% (inactive),109% (inactive),98.7% (inactive),5.84% (inactive),92.8,98.7,-7.67% (inactive),-0.95% (inactive)
CCCNC(=O)c1ccccc1NC(=O)CN(c1ccccc1OCC)S(C)(=O)=O,87,111% (inactive),87% (inactive),112% (inactive),98.1% (inactive),7.5% (inactive),90.6,98.1,-0.13% (inactive),-2.33% (inactive)
O=C(CSc1nnc(Cc2ccccc2)n1C1CCCCC1)N1CCOCC1,92.5,110% (inactive),92.5% (inactive),97.9% (inactive),95.6% (inactive),6.44% (inactive),89.2,95.6,-3.03% (inactive),-3.97% (inactive)
O=C(NC(C(=O)c1ccccc1)n1ccc(=O)[nH]c1=O)c1ccccc1 (stereo not given),98.5,99% (inactive),98.5% (inactive),98.8% (inactive),91.2% (inactive),6.79% (inactive),84.4,91.2,-0.93% (inactive),23.1% (inactive)
Nn1c(SCC(=O)NC2CCCCC2)nnc1C1CC1,102,111% (inactive),102% (inactive),98.4% (inactive),103% (inactive),0.415% (inactive),103,103,-0.52% (inactive),10.8% (inactive)
CCOC(=O)CNC(=O)CSc1nc(N)cc(N)n1,92,96% (inactive),92% (inactive),113% (inactive),96.7% (inactive),0.07% (inactive),96.6,96.7,-4.27% (inactive),-9.84% (inactive)
O=C(CCN1CCOCC1)Nc1cccc(Br)c1,100,86% (inactive),100% (inactive),78.9% (inactive),92.9% (inactive),7.72% (inactive),85.2,92.9,-5.47% (inactive),-6.56% (inactive)
